In ChEMBL document CHEMBL1944548, “Discovery of kinase spectrum selective macrocycle (16E)-14-methyl-20-oxa-5,7,14,26-tetraazatetracyclo[19.3.1.1(2,6).1(8,12)]heptacosa-1(25),2(26),3,5,8(27),9,11,16,21,23-decaene (SB1317/TG02), a potent inhibitor of cyclin dependent kinases (CDKs), Janus kinase 2 (JAK2), and fms-like tyrosine …” (J Med Chem, 2012):
pIC50: −log10 of the molar value.

Key:
[1] = Plasma protein binding in dog at 1000 ng/ml after 4 hrs by equilibrium dialysis method; type: ADME, cell-free, Canis lupus familiaris; conditions: read-out: PPB
How it was run: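 Equilibrium dialysis of plasma (mouse, dog, human) spiked to 1000 ng/mL against PBS, 4 h at 37 °C. Buffer side extracted in triplicate with MTBE, dried, reconstituted in methanol/water 60:40, measured by LC−MS/MS.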

[2] = tested on: Ramos; test: Antitumor activity against human Ramos cells xenografted in BALB/c nude mouse assessed as tumor growth inhibition at 15 mg/kg, ip qd on a 5 days on 5 days off schedule for 15 days; type: functional; conditions: route intraperitoneal, read-out: GI
[3] = biological target: Cytochrome P450 3A4 (Homo sapiens, UniProt P08684); test: Inhibition of CYP3A4 in human liver microsomes using midazolam as substrate after 5 mins by LC-MS/MS analysis; type: ADME, Microsome
[4] = tested on: HCT-116; test: Antitumor activity against human HCT116 cells xenografted in BALB/c nude mouse assessed as tumor growth inhibition at 75 mg/kg, po qd administered thrice in a week for 15 days; type: functional; conditions: HCT-116, 360 h, read-out: GI
[5] = Cmax in BALB/c mouse at 75 mg/kg, po by LC-MS/MS analysis; type: ADME, organism-based; parameters: dose 75 mg/kg, route oral; conditions: in vivo
How it was run: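 Male BALB/c mice (~10−12 weeks, 17−22 g) gavaged with 75 mg/kg as a suspension in 0.5% methylcellulose/0.1% Tween 80. Serial blood by cardiac puncture over 0−24 h into K3EDTA, plasma stored at −70 °C, LC−MS/MS; parameters by noncompartmental analysis.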

[6] = Half life in dog liver microsomes at 5 uM by LC-MS/MS analysis; type: ADME, Canis lupus familiaris, Microsome
How it was run: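 5 μM with mouse, rat, dog or human liver microsomes (~0.87 mg/mL), 50 mM potassium phosphate pH 7.4, NADPH regeneration system, 37 °C.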

[7] = Oral bioavailability in Beagle dog at 10 mg/kg by LC-MS/MS analysis; conditions: in vivo

Chain of Cytochrome P450 3A4 (P08684 whole entry): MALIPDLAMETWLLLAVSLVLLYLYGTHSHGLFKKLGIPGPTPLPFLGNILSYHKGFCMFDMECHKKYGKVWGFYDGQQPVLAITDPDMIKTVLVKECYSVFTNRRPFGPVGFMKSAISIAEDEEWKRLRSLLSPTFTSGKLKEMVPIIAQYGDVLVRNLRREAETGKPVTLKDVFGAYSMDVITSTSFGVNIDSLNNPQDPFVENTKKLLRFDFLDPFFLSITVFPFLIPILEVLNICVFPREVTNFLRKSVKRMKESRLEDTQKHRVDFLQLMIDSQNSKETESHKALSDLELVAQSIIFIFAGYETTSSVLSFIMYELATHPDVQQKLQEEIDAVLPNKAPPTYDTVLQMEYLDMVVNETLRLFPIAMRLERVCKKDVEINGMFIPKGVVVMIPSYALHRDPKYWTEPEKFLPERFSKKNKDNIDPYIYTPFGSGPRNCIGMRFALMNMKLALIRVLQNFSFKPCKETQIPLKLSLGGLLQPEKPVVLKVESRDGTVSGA

Question: Which fraction unbound at 4 h, 1000 ng/ml [1] does the source give for `CN1C/C=C/CCOc2cccc(c2)-c2ccnc(n2)Nc2cccc(c2)C1` [ZOTIRACICLIB] here?
Answer: 0.001

Question: What about the inhibition in vivo at 15 mg/kg [2] of the same compound?
Answer: 63%

Question: What about the pIC50 [3] of the same compound?
Answer: < 4.60

Question: And the inhibition in vivo at 75 mg/kg [4]?
Answer: 82%

Question: And the Cmax [5]?
Answer: 1030 ng/mL

Question: What about the half-life at 5 µM [6] of the same compound?
Answer: 33 min

Question: And the bioavailability [7]?
Answer: 37%
